Activity calls are given as the source filed them. No cut-off for these calls is given here.
Key:
[1] = Cytotoxicity against mouse Primary chondrocytes assessed as reduction in cell viability at 0.001 to 5 uM after 3 days by MTT assay; details: 72 h
Procedure, shortened: (§1)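 Cells plated at 60000/well (primary chondrocytes from epiphyseal cartilage of 5-6 day-old SWISS mice) or 100 000/well (MG-63, MOVAS cell lines). Grown in DMEM with 10% FBS plus penicillin/streptomycin, with or without inhibitor, for 3 days up to confluence. MTT 0.125 mg/mL final for 4 h, then DMSO solubilization and A570 read. Normalized to 0.1% DMSO control as 100%. Three sample pools, each in triplicate (n = 9).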

[2] = molecular target: Matrix metalloproteinase-9 (Mus musculus) (UniProt P41245); assay: Inhibition of MMP9 in mouse Primary chondrocytes derived after 2 passages at 1 uM after 24 hrs by Coomassie blue staining-based zymography assay; assay type: cell-based
Procedure, shortened: (§2)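 Gelatin zymography of extracellular medium from primary mouse chondrocytes. Medium collected in pH 7.5 Tris/EGTA/Triton extraction buffer, and equal protein run on 8% SDS gels with 1.2 mg/mL gelatin. Renatured in Tris/20% glycerol (2 × 45 min), then pH 7.4 Tris/NaCl/5 mM CaCl2 buffer. After 30 min, fresh buffer with 0.1% DMSO ± inhibitor for 24 h at 37 °C. Coomassie stained; clear bands scored. Triplicate.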

[3] = molecular target: 72 kDa type IV collagenase (Mus musculus) (UniProt P33434); assay: Inhibition of MMP2 in mouse Primary chondrocytes derived after 2 passages at 1 uM after 24 hrs by Coomassie blue staining-based zymography assay; assay type: cell-based; procedure, shortened: as §2
[4] = molecular target: Cathepsin S (Homo sapiens, UniProt P25774); assay: Inhibition of recombinant human cathepsin S expressed in Escherichia coli
[5] = Cytotoxicity against mouse MOVAS1 cells assessed as reduction in cell viability at 0.001 to 5 uM after 3 days by MTT assay; assay type: cell-based; details: 72 h; procedure, shortened: as §1
[6] = molecular target: T1, Cathepsin K (Homo sapiens, UniProt P43235); assay: Inhibition of recombinant His-tagged human cathepsin K expressed in Escherichia coli
T1 sequence (P43235 whole entry): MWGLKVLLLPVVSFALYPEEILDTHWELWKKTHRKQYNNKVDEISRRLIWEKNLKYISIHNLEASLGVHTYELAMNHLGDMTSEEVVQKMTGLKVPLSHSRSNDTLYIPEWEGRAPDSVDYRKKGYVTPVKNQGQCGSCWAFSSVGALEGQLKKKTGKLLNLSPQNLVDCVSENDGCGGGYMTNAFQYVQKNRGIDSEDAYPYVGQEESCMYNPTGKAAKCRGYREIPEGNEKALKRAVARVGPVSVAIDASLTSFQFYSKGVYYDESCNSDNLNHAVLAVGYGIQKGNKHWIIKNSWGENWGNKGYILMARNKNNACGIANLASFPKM

[7] = molecular target: T2, Cathepsin K (Mus musculus) (UniProt P55097); assay: Inhibition of cathepsin K in mouse Primary chondrocytes derived after 2 passages at 1 uM after 24 hrs by Coomassie blue staining-based zymography assay; assay type: cell-based
T2 sequence (whole entry): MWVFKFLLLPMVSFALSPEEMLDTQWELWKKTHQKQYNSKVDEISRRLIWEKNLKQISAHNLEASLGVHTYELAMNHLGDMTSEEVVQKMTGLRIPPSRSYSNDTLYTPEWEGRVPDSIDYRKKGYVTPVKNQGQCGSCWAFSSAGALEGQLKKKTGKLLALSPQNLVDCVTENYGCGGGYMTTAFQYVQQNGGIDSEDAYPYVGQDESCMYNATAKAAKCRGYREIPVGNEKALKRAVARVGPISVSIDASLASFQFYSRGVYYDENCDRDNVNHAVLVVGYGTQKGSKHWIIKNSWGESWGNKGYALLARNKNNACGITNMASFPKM
Procedure, shortened: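 Chondrocyte lysates in pH 7.5 extraction buffer. Equal protein resolved on 12% SDS gels containing 2 mg/mL gelatin. Renatured in Tris/glycerol, then developed in pH 6.0 100 mM sodium phosphate with 1 mM EDTA and 2 mM DTT. After 30 min, buffer exchanged for fresh buffer with 0.1% DMSO ± inhibitor for 24 h at 37 °C. Coomassie stain and destain; lysis zones indicate activity.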

[8] = tested on: MG-63; assay: Cytotoxicity against human MG63 cells assessed as reduction in cell viability at 0.001 to 5 uM after 3 days by MTT assay; assay type: cell-based; details: mg-63, 72 h; procedure, shortened: as §1
[9] = organism: Mus musculus; assay: Inhibition of aggrecanase in mouse Primary chondrocytes derived after 1 passages assessed as effect on measuring sGAG content at 1 uM by Alcian blue staining-based assay; assay type: cell-based
Procedure, shortened: (§3)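 Passaged primary chondrocytes cultured ± inhibitor. Washed in PBS, fixed in 4% formaldehyde for 30 min at RT, then stained 30 min with 1% Alcian blue in 0.1 N HCl. Dye extracted with 33% isopropanol in 4.0 mol/L GnCl and A595 measured. Three independent experiments in triplicate.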

[10] = organism: Mus musculus; assay: Inhibition of aggrecanase in mouse Primary chondrocytes derived after 0 passages assessed as effect on measuring sGAG content at 1 uM by Alcian blue staining-based assay; assay type: cell-based
[11] = molecular target: T2, Cathepsin K (Mus musculus); assay: Inhibition of cathepsin K in mouse Primary chondrocytes derived after 2 passages at 0.1 to 1 uM using Z-GPR-4MbetaNA as substrate by fluorescence assay relative to control; assay type: cell-based
Procedure, shortened: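 Lysates of passaged primary chondrocytes in zymography extraction buffer. Incubated with Z-GPR-4MβNA (1 mg/mL), and released 4MβNA captured with 10 μM 5-nitrosalicylaldehyde. Fluorescence read at ex 488/em 525 nm, at least three reads per condition. Activity taken as (control − sample fluorescence) normalized to Bradford protein. Three independent experiments in triplicate.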

[12] = molecular target: Procathepsin L (Homo sapiens, UniProt P07711); assay: Inhibition of human liver cathepsin L
[13] = organism: Mus musculus; assay: Inhibition of aggrecanase in mouse Primary chondrocytes derived after 2 passages assessed as effect on measuring sGAG content at 1 uM by Alcian blue staining-based assay; assay type: cell-based; procedure, shortened: as §3

Sequence of Cathepsin S (P25774 whole entry): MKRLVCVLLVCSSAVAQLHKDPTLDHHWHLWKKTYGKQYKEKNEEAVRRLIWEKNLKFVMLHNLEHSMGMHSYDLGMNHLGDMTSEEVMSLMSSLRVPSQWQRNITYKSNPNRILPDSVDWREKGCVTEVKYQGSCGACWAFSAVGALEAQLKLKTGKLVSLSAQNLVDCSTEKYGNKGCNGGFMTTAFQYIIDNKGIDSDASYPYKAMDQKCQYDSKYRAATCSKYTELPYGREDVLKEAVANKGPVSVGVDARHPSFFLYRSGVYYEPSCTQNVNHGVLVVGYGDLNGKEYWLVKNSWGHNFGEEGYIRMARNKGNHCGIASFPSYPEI
Sequence of Matrix metalloproteinase-9 (Mus musculus) (P41245 whole entry): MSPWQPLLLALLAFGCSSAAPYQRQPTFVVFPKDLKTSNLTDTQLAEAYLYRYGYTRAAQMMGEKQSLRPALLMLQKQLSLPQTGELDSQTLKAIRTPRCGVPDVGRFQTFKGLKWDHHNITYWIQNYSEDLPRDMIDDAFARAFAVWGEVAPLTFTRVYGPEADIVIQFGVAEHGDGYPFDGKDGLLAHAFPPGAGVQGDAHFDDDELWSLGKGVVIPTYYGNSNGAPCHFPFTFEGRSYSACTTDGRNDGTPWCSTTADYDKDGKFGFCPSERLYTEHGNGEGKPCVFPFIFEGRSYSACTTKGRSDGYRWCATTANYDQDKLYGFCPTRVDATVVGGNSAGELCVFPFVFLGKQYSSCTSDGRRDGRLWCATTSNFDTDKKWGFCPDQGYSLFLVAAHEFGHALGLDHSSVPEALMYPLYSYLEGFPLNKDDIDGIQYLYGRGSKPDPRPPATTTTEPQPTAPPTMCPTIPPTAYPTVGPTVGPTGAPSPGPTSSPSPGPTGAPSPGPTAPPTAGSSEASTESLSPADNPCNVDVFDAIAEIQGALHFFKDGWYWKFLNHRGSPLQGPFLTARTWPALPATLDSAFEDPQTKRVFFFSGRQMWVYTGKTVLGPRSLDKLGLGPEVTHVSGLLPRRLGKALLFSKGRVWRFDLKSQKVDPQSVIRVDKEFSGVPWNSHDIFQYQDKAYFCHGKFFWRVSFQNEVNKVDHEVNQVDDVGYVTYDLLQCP
Sequence of 72 kDa type IV collagenase (Mus musculus) (P33434 whole entry): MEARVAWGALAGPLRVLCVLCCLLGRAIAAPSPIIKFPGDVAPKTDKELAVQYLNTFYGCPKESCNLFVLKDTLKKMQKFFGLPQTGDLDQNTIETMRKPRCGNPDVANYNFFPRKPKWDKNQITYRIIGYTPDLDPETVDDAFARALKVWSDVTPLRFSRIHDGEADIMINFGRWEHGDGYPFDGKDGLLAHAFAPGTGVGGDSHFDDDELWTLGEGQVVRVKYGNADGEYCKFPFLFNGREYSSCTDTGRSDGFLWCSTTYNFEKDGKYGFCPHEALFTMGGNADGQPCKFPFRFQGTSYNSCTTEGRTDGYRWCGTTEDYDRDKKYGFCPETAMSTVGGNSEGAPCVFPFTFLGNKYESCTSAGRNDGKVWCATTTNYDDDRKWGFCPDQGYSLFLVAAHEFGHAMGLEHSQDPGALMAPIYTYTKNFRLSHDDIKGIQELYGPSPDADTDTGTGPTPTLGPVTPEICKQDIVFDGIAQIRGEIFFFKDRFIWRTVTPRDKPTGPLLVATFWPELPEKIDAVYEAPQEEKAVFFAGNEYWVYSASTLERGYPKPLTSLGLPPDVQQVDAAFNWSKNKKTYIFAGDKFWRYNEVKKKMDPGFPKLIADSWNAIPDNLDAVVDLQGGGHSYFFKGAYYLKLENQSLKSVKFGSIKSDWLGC
Sequence of Procathepsin L (P07711 whole entry): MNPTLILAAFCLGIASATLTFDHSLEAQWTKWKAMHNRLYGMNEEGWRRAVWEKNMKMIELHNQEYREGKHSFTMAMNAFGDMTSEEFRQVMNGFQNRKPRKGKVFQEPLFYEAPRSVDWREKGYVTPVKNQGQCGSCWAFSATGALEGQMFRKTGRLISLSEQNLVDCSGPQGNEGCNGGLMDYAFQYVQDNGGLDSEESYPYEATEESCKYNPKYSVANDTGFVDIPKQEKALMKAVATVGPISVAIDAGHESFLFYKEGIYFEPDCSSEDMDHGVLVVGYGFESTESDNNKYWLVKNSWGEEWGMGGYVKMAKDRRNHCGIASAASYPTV

| Structure (SMILES) | Activity [1] | inhibition [2] | inhibition [3] | IC50 [4] | Ki [4] | Activity [5] | IC50 [6] | Ki [6] | inhibition [7] | Activity [8] | inhibition [9] | inhibition [10] | inhibition [11] | IC50 [12] | Ki [12] | inhibition [13] |
| --- | --- | --- | --- | --- | --- | --- | --- | --- | --- | --- | --- | --- | --- | --- | --- | --- |
| CC(C)CC(C(=O)N(C)N(C)C#N)c1cccc(-c2ccc(S(C)(=O)=O)cc2)c1 (racemic) | Non-Toxic | inactive | inactive | 1020 nM | 735 nM | Non-Toxic | 15 nM | 7.21 nM | Active | Non-Toxic | inactive | inactive | 30 to 40% | 2710 nM | 406 nM | inactive |
| CC(C)(F)C[C@H](N[C@@H](c1ccc(-c2ccc(S(C)(=O)=O)cc2)cc1)C(F)(F)F)C(=O)NC1(C#N)CC1 |  | inactive | inactive |  |  |  |  |  | Active |  |  |  | 19 to 30% |  |  |  |
